High-throughput results: PubChem BioAssay, Broad Institute
RAD52 inh: inhibitors of human RAD52 DNA annealing | P43351 | recombinant RAD52 DNA annealing, FRET fluorescence | inhibition, % at 18.7 µM | actives 0.46% (n = 360,000);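 active means every replicate showing at least 50% inhibition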
PglD DTNB: inhibitors of Campylobacter jejuni PglD acetyltransferase; purified PglD enzyme, DTNB colorimetric CoA detection; inhibition, % at 12.5 µM; actives 0.098% (n = 360,000); in the data active means inhibition above about 16%, passing the limit was not always enough
Ecoli rRNA inh: selective bacterial rRNA inhibition in E. coli. E. coli WT GFP vs humanized-ribosome RFP mutants, fluorescence, 24 h; active compounds read low; DMSO median 0, no signal -100. GFP signal change (wild-type ribosome), % (concentration not given with the values). actives 1.6% (n = 350,000). AID 720706;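 active means significant combined selectivity score with lowered wild-type GFP, culture density cut under 30%, mutant RFP and density less affected; inactive means any of these conditions unmet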
RAD54 branch: blocks human RAD54 Holliday junction branch migration; FAM/BHQ fluorescence; inhibition, % at 10.4 µM; actives 0.14% (n = 360,000); AID 602329;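 active means mean normalized replicate activity at least 40 and at least half of replicates scoring 40 or more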;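 further: 0% = median of neutral control wells and 100% = median of positive control wells; inhibitors cause a drop in the FAM fluorescence signal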
E-selectin induc: induces E-selectin expression in human endothelial cells; HUVEC E-selectin immunofluorescence imaging; normalized: neutral wells 0, TNF-alpha wells 100; activation, % at 7.58 µM; actives 0.37% (n = 260,000); AID 686992;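 active means mean E-selectin-positive cell signal at least 10% of the positive control, reached in at least 60% of replicates, without over 20% cell loss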
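Material: HUVEC primary endothelial cells; Amount: 3,000 cells per well; Dosing: single concentration; Medium: EGM-2 growth medium on 0.1% gelatin-coated wells; Read-out basis: percent E-selectin-positive cells; Signal: immunofluorescence imaging; Control set: TNF-alpha, DMSO.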
XiGFP reactiv: activators of X-chromosome reactivation in mouse fibroblasts; XiGFP mouse fibroblasts, % GFP-positive cells imaging, 3 d; cells co-treated with 5-aza-dC sensitizer; scaled so ellipticine positive control = 100%; activation, % at 7.58 µM; actives 0.055% (n = 360,000); AID 743238;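 active means mean normalized replicate activation at least 10% and every replicate at or above 10%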;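 further: 0% = median of on-plate neutral control wells and 100% = ellipticine 6 µM median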
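Material: SV40-immortalized XiGFP fibroblast cells, line 68-5-11 | Buffer or medium: DMEM containing 5-aza-dC | Dosing: One concentration, pinned | Times: 3 d treatment, 15 min room-temperature fixation | Controls: Ellipticine 6 µM positive control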
* marks the source's active call; other numbers are inactive results; nt = not tested or not shown. Shown are actives, neighbours in structure and some others; about 2% of the full set was active somewhere.

SMILES	RAD52 inh	PglD DTNB	Ecoli rRNA inh	RAD54 branch	E-selectin induc	XiGFP reactiv
COc1cccc(C#Cc2ccc([C@H]3[C@H]4CN(C(=O)C5CC5)CC(=O)N4[C@H]3CO)cc2)c1	-5	nt	-3	nt	0	0
CC(CNCCCn1cnc2c(OCc3ccccc3)ncnc21)c1ccccc1 (stereo unspecified)	-17	5	-17*	-9	8	0
Nc1ccccc1SC(CC(=O)c1ccccc1)c1cccc([N+](=O)[O-])c1 (stereo unspecified)	-9	5	-24*	1	-1	0
C[C@@H]1CN([C@@H](C)CO)C(=O)c2cccc(NS(=O)(=O)c3ccccc3)c2O[C@@H]1CN(C)Cc1ccc(C(=O)O)cc1	-10	1	5	-9	0	0
CCCn1cc(S(=O)(=O)c2ccc(Cl)cc2)c(=O)c2cc(OC)ccc21	-11	-1	-28*	6	nt	0
COc1ccc(S(=O)(=O)N2CCCCN3[C@@H](CO)[C@H](c4ccc(C#CC(C)C)cc4)[C@@H]3C2)cc1	36	-4	-46*	0	0	0
Cc1noc(C)c1NC(=O)Nc1ccc2c(c1)C(=O)N([C@@H](C)CO)C[C@@H](C)[C@H](CN(C)C(=O)Nc1ccc(F)cc1)OCCCC[C@@H](C)O2	8	1	-1	26	0	0
O=C(C[C@H]1C[C@@H]2c3cc(NC(=O)NC4CCCC4)ccc3O[C@@H]2[C@H](CO)O1)NCC1CC1	-8	-1	4	-4	0	0
COc1ccccc1-c1ccc(C2[C@@H]3CN(S(=O)(=O)c4ccc(C)cc4)C[C@H]2N3)cc1 (stereo partly specified)	nt	nt	-7	nt	0	0
CCN(CC)CCOc1ccc2c(c1)C(=NO)c1cc(OCCN(CC)CC)ccc1-2	nt	1	nt	125*	nt	nt
O=C(Nc1ccccc1F)N1CCCCN2[C@@H](CO)[C@H](c3ccc(-c4cccnc4)cc3)[C@@H]2C1	-6	-13	-19*	-5	0	0
CN1OC[C@@H]2CN(C(=O)CCc3ccccc3)[C@H](c3ccc(-n4ccnc4)cc3)C[C@@H]21	-10	-2	8	-2	0	nt
CC(C)NC(=O)N1C[C@@H]2[C@H](c3ccccc31)[C@@H](CO)N2Cc1ccccc1	-10	-4	4	-1	0	0
O=C(O)c1nn2c(C(F)(F)F)cc(-c3cccs3)nc2c1Cl	-31	nt	-20*	nt	-1	0
O=C(NN=C1c2ccccc2-c2ccccc21)c1ccccc1	-15	-9	-32*	12	0	0
C[C@@H]1CCCCO[C@@H](CN(C)S(C)(=O)=O)[C@@H](C)CN([C@H](C)CO)C(=O)c2cc(NC(=O)Nc3cccc4ccccc34)ccc2O1	10	3	1	0	0	0
CCOc1ccc(S(=O)(=O)NCCN2CCOCC2)c2ccccc12	nt	-7	nt	1	nt	nt
CN(C)C(=O)c1ccc(-c2ccc([C@@H]3[C@@H](C#N)N(C(=O)C4CCC4)[C@H]3CO)cc2)cc1	2	5	1	-3	0	0
COc1ccc(S(=O)(=O)N(C)C[C@@H]2Oc3ccc(NC(=O)NC(C)C)cc3CC(=O)N([C@@H](C)CO)C[C@@H]2C)cc1	14	7	0	51*	0	0
CC(C)Cc1nnc(NS(=O)(=O)c2ccccc2)s1	-12	-4	-17*	-8	0	0
C/C=C/c1ccc2c(c1)[C@H]1[C@H](CCN1C(=O)Cc1cccnc1)[C@@H](CO)N2C	1	-1	-1	-20	0	0
O=C(c1ccc(Cl)cc1)N1CCc2c([nH]c3ccccc23)C1C(F)(F)F (stereo unspecified)	-16	8	-21*	0	nt	0
NC(=NCCc1c[nH]c2ccccc12)NC(=O)c1ccc(F)cc1	-14	2	-33*	-6	3	0
C[C@]12CC[C@H](O)CC1=CCC1C2CC[C@@]2(C)C1CC[C@@H]2NC(=O)[C@@H](N)CO (stereo partly specified)	-1	nt	-15	nt	0	0
CCN(CC)CCN(C(=O)c1ccc2c(c1)OCCO2)c1nc2cc(C)cc(C)c2s1	10	1	-21*	10	-1	0
O=C(C[C@@H]1C[C@H]2c3cc(NC(=O)Cc4ccncc4)ccc3O[C@H]2[C@H](CO)O1)NCc1ccccn1	-1	-1	0	-9	1	0
Cc1[nH]n(-c2ccccc2)c(=O)c1N=Nc1ccc(C(=O)O)cc1	-17	-18	3	10	1	0
